From ChEMBL document CHEMBL4152188, “Design, synthesis and biological evaluation of C(4) substituted monobactams as antibacterial agents against multidrug-resistant Gram-negative bacteria” (Eur J Med Chem, 2018)
Converted amounts (≈) assume the structure as drawn.

Columns and labels:
Assay type in all cases: functional
Escherichia coli [1] = test: Antibacterial activity against extended-spectrum beta-lactamase producing Escherichia coli isolate 212648 after 18 hrs by CLSI broth microdilution method; conditions: isolate 212648, 18 h
Escherichia coli [2] = test: Antibacterial activity against Escherichia coli isolate 210737 after 18 hrs by CLSI broth microdilution method; conditions: isolate 210737, 18 h
Escherichia coli [3] = test: Antibacterial activity against extended-spectrum beta-lactamase producing Escherichia coli isolate 208687 after 18 hrs by CLSI broth microdilution method; conditions: isolate 208687, 18 h
Escherichia coli [4] = test: Antibacterial activity against extended-spectrum beta-lactamase producing Escherichia coli isolate 209285 after 18 hrs by CLSI broth microdilution method; conditions: isolate 209285, 18 h
Escherichia coli [5] = test: Antibacterial activity against extended-spectrum beta-lactamase producing Escherichia coli isolate 106342 after 18 hrs by CLSI broth microdilution method; conditions: isolate 106342, 18 h
Klebsiella pneumoniae [6] = test: Antibacterial activity against KPC-2 producing Klebsiella pneumoniae isolate 212232 after 18 hrs by CLSI broth microdilution method; conditions: isolate 212232, 18 h
Klebsiella pneumoniae [7] = test: Antibacterial activity against KPC-2 producing Klebsiella pneumoniae isolate 212229 after 18 hrs by CLSI broth microdilution method; conditions: isolate 212229, 18 h
Pseudomonas aeruginosa [8] = test: Antibacterial activity against IMP-4 producing Pseudomonas aeruginosa isolate 209471 after 18 hrs by CLSI broth microdilution method; conditions: isolate 209471, 18 h
Pseudomonas aeruginosa [9] = test: Antibacterial activity against IMP-4 producing Pseudomonas aeruginosa isolate 208247 after 18 hrs by CLSI broth microdilution method; conditions: isolate 208247, 18 h
Escherichia coli [10] = test: Selectivity index, ratio of MIC for against extended-spectrum beta-lactamase producing Escherichia coli isolate 208687 to MIC for extended-spectrum beta-lactamase producing Escherichia coli isolate 208687 in presence of BPL
Escherichia coli [11] = test: Antibacterial activity against extended-spectrum beta-lactamase producing Escherichia coli isolate 208687 after 18 hrs in presence of BPL by CLSI broth microdilution method; conditions: isolate 208687, 18 h
Outline: (§1)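 CLSI broth microdilution against clinical isolates (ESBL E. coli, KPC-2 MDR K. pneumoniae, IMP-4 MDR P. aeruginosa; five per species). Iron limitation: Mueller-Hinton broth supplemented with 16 mg/liter 2,2'-bipyridyl to complex iron and induce iron uptake systems. Read-out: MIC.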

Escherichia coli [12] = test: Antibacterial activity against Escherichia coli isolate 210737 after 18 hrs in presence of BPL by CLSI broth microdilution method; conditions: isolate 210737, 18 h; outline: as §1
Escherichia coli [13] = test: Selectivity index, ratio of MIC for against Escherichia coli isolate 210737 to MIC for Escherichia coli isolate 210737 in presence of BPL
Escherichia coli [14] = test: Antibacterial activity against extended-spectrum beta-lactamase producing Escherichia coli isolate 212648 after 18 hrs in presence of BPL by CLSI broth microdilution method; conditions: isolate 212648, 18 h; outline: as §1
Escherichia coli [15] = test: Selectivity index, ratio of MIC for against extended-spectrum beta-lactamase producing Escherichia coli isolate 212648 to MIC for extended-spectrum beta-lactamase producing Escherichia coli isolate 212648 in presence of BPL
Escherichia coli [16] = test: Antibacterial activity against extended-spectrum beta-lactamase producing Escherichia coli isolate 209285 after 18 hrs in presence of BPL by CLSI broth microdilution method; conditions: isolate 209285, 18 h; outline: as §1
Escherichia coli [17] = test: Selectivity index, ratio of MIC for against extended-spectrum beta-lactamase producing Escherichia coli isolate 209285 to MIC for extended-spectrum beta-lactamase producing Escherichia coli isolate 209285 in presence of BPL
Escherichia coli [18] = test: Antibacterial activity against extended-spectrum beta-lactamase producing Escherichia coli isolate 106342 after 18 hrs in presence of BPL by CLSI broth microdilution method; conditions: isolate 106342, 18 h; outline: as §1
Escherichia coli [19] = test: Selectivity index, ratio of MIC for against extended-spectrum beta-lactamase producing Escherichia coli isolate 106342 to MIC for extended-spectrum beta-lactamase producing Escherichia coli isolate 106342 in presence of BPL
Klebsiella pneumoniae [20] = test: Antibacterial activity against KPC-2 producing Klebsiella pneumoniae isolate 212423 after 18 hrs by CLSI broth microdilution method; conditions: isolate 212423, 18 h
Klebsiella pneumoniae [21] = test: Antibacterial activity against KPC-2 producing Klebsiella pneumoniae isolate 212423 after 18 hrs in presence of BPL by CLSI broth microdilution method; conditions: isolate 212423, 18 h; outline: as §1
Klebsiella pneumoniae [22] = test: Selectivity index, ratio of MIC for against KPC-2 producing Klebsiella pneumoniae isolate 212423 to MIC for against KPC-2 producing Klebsiella pneumoniae isolate 212423 in presence of BPL
Klebsiella pneumoniae [23] = test: Antibacterial activity against KPC-2 producing Klebsiella pneumoniae isolate 209632 after 18 hrs by CLSI broth microdilution method; conditions: isolate 209632, 18 h
Klebsiella pneumoniae [24] = test: Antibacterial activity against KPC-2 producing Klebsiella pneumoniae isolate 209632 after 18 hrs in presence of BPL by CLSI broth microdilution method; conditions: isolate 209632, 18 h; outline: as §1
Klebsiella pneumoniae [25] = test: Selectivity index, ratio of MIC for against KPC-2 producing Klebsiella pneumoniae isolate 209632 to MIC for against KPC-2 producing Klebsiella pneumoniae isolate 209632 in presence of BPL
Klebsiella pneumoniae [26] = test: Antibacterial activity against KPC-2 producing Klebsiella pneumoniae isolate 209735 after 18 hrs by CLSI broth microdilution method; conditions: isolate 209735, 18 h
Klebsiella pneumoniae [27] = test: Antibacterial activity against KPC-2 producing Klebsiella pneumoniae isolate 209735 after 18 hrs in presence of BPL by CLSI broth microdilution method; conditions: isolate 209735, 18 h; outline: as §1
Klebsiella pneumoniae [28] = test: Selectivity index, ratio of MIC for against KPC-2 producing Klebsiella pneumoniae isolate 209735 to MIC for against KPC-2 producing Klebsiella pneumoniae isolate 209735 in presence of BPL
Klebsiella pneumoniae [29] = test: Antibacterial activity against KPC-2 producing Klebsiella pneumoniae isolate 212232 after 18 hrs in presence of BPL by CLSI broth microdilution method; conditions: isolate 212232, 18 h; outline: as §1
Klebsiella pneumoniae [30] = test: Selectivity index, ratio of MIC for against KPC-2 producing Klebsiella pneumoniae isolate 212232 to MIC for against KPC-2 producing Klebsiella pneumoniae isolate 212232 in presence of BPL
Klebsiella pneumoniae [31] = test: Antibacterial activity against KPC-2 producing Klebsiella pneumoniae isolate 212229 after 18 hrs in presence of BPL by CLSI broth microdilution method; conditions: isolate 212229, 18 h; outline: as §1
Klebsiella pneumoniae [32] = test: Selectivity index, ratio of MIC for against KPC-2 producing Klebsiella pneumoniae isolate 212229 to MIC for against KPC-2 producing Klebsiella pneumoniae isolate 212229 in presence of BPL
Pseudomonas aeruginosa [33] = test: Antibacterial activity against IMP-4 producing Pseudomonas aeruginosa isolate 212886 after 18 hrs by CLSI broth microdilution method; conditions: isolate 212886, 18 h
Pseudomonas aeruginosa [34] = test: Antibacterial activity against IMP-4 producing Pseudomonas aeruginosa isolate 212886 after 18 hrs in presence of BPL by CLSI broth microdilution method; conditions: isolate 212886, 18 h; outline: as §1
Pseudomonas aeruginosa [35] = test: Antibacterial activity against IMP-4 producing Pseudomonas aeruginosa isolate 209471 after 18 hrs in presence of BPL by CLSI broth microdilution method; conditions: isolate 209471, 18 h; outline: as §1
Pseudomonas aeruginosa [36] = test: Antibacterial activity against IMP-4 producing Pseudomonas aeruginosa isolate 208247 after 18 hrs in presence of BPL by CLSI broth microdilution method; conditions: isolate 208247, 18 h; outline: as §1
Pseudomonas aeruginosa [37] = test: Selectivity index, ratio of MIC for against IMP-4 producing Pseudomonas aeruginosa isolate 208247 to MIC for against IMP-4 producing Pseudomonas aeruginosa isolate 208247 in presence of BPL
Pseudomonas aeruginosa [38] = test: Antibacterial activity against IMP-4 producing Pseudomonas aeruginosa isolate 209321 after 18 hrs by CLSI broth microdilution method; conditions: isolate 209321, 18 h
Pseudomonas aeruginosa [39] = test: Antibacterial activity against IMP-4 producing Pseudomonas aeruginosa isolate 209321 after 18 hrs in presence of BPL by CLSI broth microdilution method; conditions: isolate 209321, 18 h; outline: as §1
Pseudomonas aeruginosa [40] = test: Antibacterial activity against IMP-4 producing Pseudomonas aeruginosa isolate 207272 after 18 hrs by CLSI broth microdilution method; conditions: isolate 207272, 18 h
Pseudomonas aeruginosa [41] = test: Antibacterial activity against IMP-4 producing Pseudomonas aeruginosa isolate 207272 after 18 hrs in presence of BPL by CLSI broth microdilution method; conditions: isolate 207272, 18 h; outline: as §1
Pseudomonas aeruginosa [42] = test: Selectivity index, ratio of MIC for against IMP-4 producing Pseudomonas aeruginosa isolate 207272 to MIC for against IMP-4 producing Pseudomonas aeruginosa isolate 207272 in presence of BPL

How did the MIC (Escherichia coli [1]) turn out when C[C@@H](O)[C@H]1C(=O)N2C(C(=O)O)=C(S[C@@H]3CN[C@H](C(=O)N(C)C)C3)[C@H](C)[C@H]12 [MEROPENEM] was run?
Its MIC is 8 µg/mL (≈ 20.9 µM).

And the MIC (Escherichia coli [2])?
The MIC was 0.125 µg/mL (≈ 0.326 µM).

And the MIC (Escherichia coli [3])?
Its MIC is 0.125 µg/mL (≈ 0.326 µM).

And the MIC (Escherichia coli [4])?
The MIC was 1 µg/mL (≈ 2.61 µM).

What about the MIC (Escherichia coli [5]) of the same compound?
The MIC was 8 µg/mL (≈ 20.9 µM).

What about the MIC (Klebsiella pneumoniae [6]) of the same compound?
The MIC was greater than 64 µg/mL.

What about the MIC (Klebsiella pneumoniae [7]) of the same compound?
The MIC was greater than 64 µg/mL.

And the MIC (Pseudomonas aeruginosa [8])?
Its MIC is 32 µg/mL (≈ 83.4 µM).

And the MIC (Pseudomonas aeruginosa [9])?
Its MIC is 32 µg/mL (≈ 83.4 µM).

What does the source list for Cc1csc(SC[C@@H]2[C@H](NC(=O)/C(=N\OC(c3cc(=O)c(O)cn3O)C(C)C)c3csc(N)n3)C(=O)N2S(=O)(=O)O)n1 (stereo partly specified)?
MIC (Escherichia coli [1]): 1 µg/mL (≈ 1.52 µM); Selectivity Index (Escherichia coli [10]): 8; MIC (Escherichia coli [2]): 0.5 µg/mL (≈ 0.758 µM); MIC (Escherichia coli [3]): 2 µg/mL (≈ 3.03 µM); MIC (Escherichia coli [11]): 0.25 µg/mL; MIC (Escherichia coli [12]): 0.25 µg/mL; Selectivity Index (Escherichia coli [13]): 2; MIC (Escherichia coli [14]): 1 µg/mL; Selectivity Index (Escherichia coli [15]): 1; MIC (Escherichia coli [4]): 2 µg/mL (≈ 3.03 µM); MIC (Escherichia coli [16]): 1 µg/mL; Selectivity Index (Escherichia coli [17]): 2; MIC (Escherichia coli [5]): 2 µg/mL (≈ 3.03 µM); MIC (Escherichia coli [18]): 2 µg/mL; Selectivity Index (Escherichia coli [19]): 1; MIC (Klebsiella pneumoniae [20]): 2 µg/mL (≈ 3.03 µM); MIC (Klebsiella pneumoniae [21]): 1 µg/mL; Selectivity Index (Klebsiella pneumoniae [22]): 2; MIC (Klebsiella pneumoniae [23]): 1 µg/mL (≈ 1.52 µM); MIC (Klebsiella pneumoniae [24]): 0.5 µg/mL; Selectivity Index (Klebsiella pneumoniae [25]): 2; MIC (Klebsiella pneumoniae [26]): 2 µg/mL (≈ 3.03 µM); MIC (Klebsiella pneumoniae [27]): 2 µg/mL; Selectivity Index (Klebsiella pneumoniae [28]): 1; MIC (Klebsiella pneumoniae [6]): 2 µg/mL (≈ 3.03 µM); MIC (Klebsiella pneumoniae [29]): 1 µg/mL; Selectivity Index (Klebsiella pneumoniae [30]): 2; MIC (Klebsiella pneumoniae [7]): 1 µg/mL (≈ 1.52 µM); MIC (Klebsiella pneumoniae [31]): 0.5 µg/mL; Selectivity Index (Klebsiella pneumoniae [32]): 2; MIC (Pseudomonas aeruginosa [33]): > 64 µg/mL; MIC (Pseudomonas aeruginosa [34]): > 64 µg/mL; MIC (Pseudomonas aeruginosa [8]): > 64 µg/mL; MIC (Pseudomonas aeruginosa [35]): > 64 µg/mL; MIC (Pseudomonas aeruginosa [9]): 64 µg/mL (≈ 97 µM); MIC (Pseudomonas aeruginosa [36]): 64 µg/mL; Selectivity Index (Pseudomonas aeruginosa [37]): 1; MIC (Pseudomonas aeruginosa [38]): > 64 µg/mL; MIC (Pseudomonas aeruginosa [39]): > 64 µg/mL; MIC (Pseudomonas aeruginosa [40]): 64 µg/mL (≈ 97 µM); MIC (Pseudomonas aeruginosa [41]): 64 µg/mL; Selectivity Index (Pseudomonas aeruginosa [42]): 1
